Bioassay records as filed in PubChem.
Most compounds without a hit are left out; they make up all but 6.4% or so of the library.
WT yeast gro inh – growth inhibition of WT yeast, mitochondrial fusion screen; mitochondrial fusion phenotypic screen, WT strain; 190,000 compounds, 2.1% hits; inhibition, % at 10 µM; AID 1362; in the data active means inhibition above about 58%; tested in S. cerevisiae
EBV gp42 block – EBV gp42 inhibition. Q1HVG2. Fluorescence polarization binding assay, mP read-out. inhibition, % (tested at 21.74 µM). 220,000 compounds, 0.42% hits. AID 1085; in the data active means inhibition above about 50%
Target sequence (Q1HVG2 whole entry, looked up): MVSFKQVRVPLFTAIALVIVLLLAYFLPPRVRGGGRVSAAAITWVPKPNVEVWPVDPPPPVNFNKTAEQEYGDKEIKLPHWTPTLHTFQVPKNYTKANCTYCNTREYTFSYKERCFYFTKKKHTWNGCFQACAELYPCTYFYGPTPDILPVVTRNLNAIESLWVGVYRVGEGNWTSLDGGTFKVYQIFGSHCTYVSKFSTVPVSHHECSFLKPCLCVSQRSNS
TbMetRS inhib – Trypanosoma brucei MetRS inhibition; inhibition, % at 11.9 µM; purified T. brucei MetRS, ATP depletion, Kinase-Glo luminescence; 360,000 compounds, 0.4% hits;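 active means inhibition above a per-plate cutoff of the control wells' mean inhibition plus 3 SD, cut at about 5.5% in these data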;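 further: 0% = DMSO wells median and 100% = median of wells with control inhibitor compound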
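Dosing: 11.9 µM single point; system: parasite MetRS enzyme; technique: luminescence of leftover ATP; times: 15 min enzyme-compound preincubation, 2 h reaction, 10 min detection, 25 °C; replicates: each compound tested once; read-out basis: percent inhibition relative to median high and low control wells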
CHOP inhibitor – blocks CHOP induction under ER stress; CHO-K1 CHOP-promoter luciferase, tunicamycin-induced, 15-18 h; inhibition, % at 10 µM; 220,000 compounds, 3.8% hits; AID 2732;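 active means compounds that reduced the stress-induced luciferase reporter signal by more than about 70% of percent inhibition, limit read from the data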;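 further: 0% = tunicamycin plus vehicle and 100% = wells without tunicamycin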
NR3A LBD binder – modulates the human NR3A ligand-binding domain. NR3A LBD differential scanning fluorimetry, Tm shift; 0% = protein alone, 100% = glycine-bound protein. Tm shift relative to glycine control, % at 25 µM. 340,000 compounds, 2.5% hits;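 active means melting temperature shift of at least 10% of the positive control shift, at one fixed dose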
MPTP inh – permeability transition pore inhibition | isolated mouse mitochondria, Ca2+ swelling absorbance, 30 min | inhibition, % at 10 µM | 360,000 compounds, 1.4% hits | AID 602449;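 active means inhibition of 50% or more, scaled per plate between neutral and stimulator controls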;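 further: 0% = DMSO wells given calcium and 100% = 1 mM EGTA wells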
* hit, by the source's call; . = no result shown.

SMILES | WT yeast gro inh | EBV gp42 block | TbMetRS inhib | CHOP inhibitor | NR3A LBD binder | MPTP inh
O=C1CC(c2ccccc2)CC(O)=C1C=NCCN1CCNCC1 (configuration not stated) | 6 | -18 | -1 | 95* | 0 | 1
O=S(=O)(c1cc(Br)ccc1Br)N1CCCCCC1 | . | . | -1 | . | 1 | 0
COc1ccc(/C=N/NC(=O)c2cccnc2)cc1CN1CCc2cc(OC)c(OC)cc2C1C (configuration not stated) | -8 | -2 | 0 | 26 | 0 | -2
COc1ccc(/C=C2\SC(=NCc3ccccc3)NC2=O)cc1 | 4 | -13 | 0 | 40 | 17* | 2
Cc1ccc(-c2ccc(/C=N\NC(=O)C3C(=O)NCC3c3ccccc3)o2)cc1Cl (configuration not stated) | -33 | -1 | 0 | 52 | 1 | -7
NC(=S)N/N=C1/CCSc2ccc3ccccc3c21 | 76* | 0 | 0 | 75* | -2 | -1
CN1CCN(c2nc(-c3ccccc3O)nc3ccccc23)CC1 | . | . | -1 | . | . | 1
O=C(N/N=C/c1ccncc1)c1cccc(NC(=O)c2ccc(Cl)cc2)c1 | -11 | 21 | 0 | 53 | 26* | 2
CCC(=O)Nc1ccc(S(=O)(=O)Nc2cc(C)on2)cc1 | 0 | -4 | 0 | 30 | -4 | 0
CCCn1c2ccccc2c2nnc(SCC(=O)Nc3c(C)n(C)n(-c4ccccc4)c3=O)nc21 | -8 | -1 | -1 | 26 | -1 | -1
COc1ccc(Sc2cc(C(F)(F)F)nc(-c3ccccn3)n2)cc1 | 62* | -4 | -1 | 83* | 2 | 7
Cc1cccc(N2CCN(C(=S)NC3CCCCC3)CC2)c1C | . | -13 | -1 | -6 | 2 | 19
Cc1cc(C)c(CSc2ncnc3nc[nH]c23)c(C)c1 | 69* | 0 | 1 | 9 | -4 | 0
Nn1c(SCC(=O)NC(=O)NCc2ccco2)nnc1-c1ccc(OC(F)F)cc1 | -12 | 62* | -1 | 16 | -2 | -3
COc1ccc(NC(=S)NCCc2ccccc2OC)c(OC)c1 | 37 | 0 | 0 | 11 | 0 | -1
CCOC(=O)c1ccc(NC(=O)c2nc[nH]c2C(=O)NC2CCN(C(=O)OC(C)(C)C)CC2)cc1 | . | 0 | 0 | 85* | 3 | 0
CCOC(=O)n1c(=O)n(Cc2ccccc2Cl)c2ccccc21 | -9 | -7 | -1 | 19 | -1 | -1
O=C(Nc1ccc2c(c1)C(=O)N(CC1CCCO1)C2=O)c1ccc(Cl)c(Cl)c1 (configuration not stated) | 6 | -15 | -1 | 91* | -7 | 13
CC(NC(=O)c1ccco1)C(=O)N1CCN(c2ccccc2)CC1 (configuration not stated) | . | . | 0 | . | -2 | 0
Cc1ccc(NC(=O)Cn2c3ccc(F)cc3c3nc4n(c(=O)c32)CCS4)cc1F | 19 | 2 | 0 | 16 | 12* | 0
Cc1nc2c3ccccc3nc(NNC(=O)CCC(=O)N3CCN(c4ccc(F)cc4)CC3)n2n1 | . | . | -1 | . | -8 | -1
Cc1ccc(S(=O)(=O)NC(=O)c2ccc(F)cc2)c(C)c1 | . | . | 0 | . | 1 | -1
Cc1cc(C)c(C(=O)c2ccc(C(=O)N(C(C)C)C(C)C)cc2)c(C)c1 | 11 | -6 | 0 | 94* | -2 | 0
CCc1nnc(NC(=O)c2ccc(S(=O)(=O)N(CC)Cc3ccccc3)cc2)o1 | 63* | 9 | 0 | . | -5 | -7
Oc1ccc(-c2csc(Nc3ccccn3)n2)c(O)c1 | . | . | -1 | . | 36* | 3
SMILES | WT yeast gro inh | EBV gp42 block | TbMetRS inhib | CHOP inhibitor | NR3A LBD binder | MPTP inh
O=C(CNS(=O)(=O)c1ccc(Br)s1)N1CCC(N2CCCCC2)CC1 | 12 | -8 | -1 | 21 | 13* | 1
COc1ccc(NC(=O)Nc2nc3c(s2)CCCC3)cc1 | 42 | 7 | 1 | 43 | 22* | 12
CO/N=C(\Cn1ncc(NC2CCCCC2)c(Br)c1=O)c1ccc(Cl)cc1 | 71* | 8 | -1 | 84* | -1 | 1
CCC(C)C(=O)Nc1ccc(S(=O)(=O)N2CCCC2)cc1 (configuration not stated) | . | . | -1 | . | 1 | 1
COC(=O)CNC(=O)C(NC(=O)c1ccc(Cl)cc1)C(C)C (configuration not stated) | -5 | -48 | 0 | 27 | -4 | 0
COc1cccc2c1NC(C(=O)O)C1CC=CC21 (configuration not stated) | 19 | 63* | 0 | -1 | -10 | 14
C=C[C@@H]1c2ccccc2N(S(=O)(=O)c2ccc(C)cc2)[C@H](c2ccccc2)C1(C#N)C#N | . | . | 0 | . | -1 | -1
CC(/C=C1\SC(=S)N(CCC(=O)Nc2ccc(O)cc2)C1=O)=C\c1ccccc1 | . | . | 0 | . | 14* | 0
CC(C)(C)n1nnnc1C(c1cccs1)N1CCCC2(CCCCC2)C1 (configuration not stated) | 78* | 4 | -1 | 15 | -15 | 2
O=C(Nc1sc2c(c1C(=O)O)CCC2)c1ccco1 | 0 | -3 | 0 | 3 | 3 | 2
COc1ccc(NC(=O)N2CCN(c3nc(-c4cccc(OC)c4)cs3)CC2)cc1 | 16 | -15 | 0 | 22 | 0 | 2
O=[N+]([O-])c1ccc2c(c1)C(O)n1nc(-c3ccc(Cl)cc3Cl)nc1S2 (configuration not stated) | 8 | -14 | 0 | 25 | 1 | 0
Cc1cccc([C@@H]2[C@@H]3C(=O)N(Cc4ccccc4)C(=O)[C@@H]3[C@]3(Cc4ccc(Cl)cc4)C(=O)N(c4ccc(Br)cc4)C(=O)N23)c1 | . | . | 0 | . | 2 | 2
CC1CCc2cc(F)ccc2N1C(=O)c1ccncc1 (configuration not stated) | 15 | -3 | -1 | 17 | 2 | -1
CCOC(=O)c1c(C2COc3ccccc3O2)csc1N (configuration not stated) | 13 | 8 | -1 | 84* | -12 | 1
Cc1ccc(NC(=O)c2ncn(CC(=O)N[C@H](C)c3cccc4ccccc34)n2)cc1C | . | . | 0 | . | 18* | 1
CC(C)Oc1cc2oc(=O)c3c(c2cc1Cl)CCC3 | . | -2 | -1 | 82* | 2 | 2
COC(=O)[C@@H](Cc1ccccc1)NC(=O)CC[C@H]1O[C@@H](n2cc(C)c(=O)[nH]c2=O)C[C@@H]1O | . | . | -1 | . | 7 | -1
COc1ccc(C(=O)Nc2nnc(-c3cccs3)s2)cc1 | 10 | -11 | 0 | 70* | 2 | -3
COc1ccccc1OCc1nc(C#N)c(N2CCCC2)o1 | -13 | 6 | -1 | -15 | 1 | -1
CC(C)(CNC(=O)c1cc(-c2ccc(Cl)s2)nc2ccccc12)N1CCOCC1 | . | . | 0 | . | -1 | 2
CCOC(=O)c1c(C2COc3ccccc3O2)csc1NC(=O)c1ccccc1 (configuration not stated) | 11 | -2 | -1 | 2 | 11* | 3
COc1c(Cl)cccc1-c1cn2ccc(C)cc2n1 | . | 0 | -1 | -21 | 11* | 2
